Reference: ChEMBL document CHEMBL2384957, “Synthesis and antimicrobical evaluation of a novel class of 1,3,4-thiadiazole: derivatives bearing 1,2,4-triazolo[1,5-a]pyrimidine moiety” (2013)
Converted amounts (≈) assume the structure as drawn.

Key:
Format in all cases: functional
[1] = tested on: Rhizoctonia solani; assay: Antifungal activity against Rhizoctonia solani assessed as inhibition of mycelia elongation rate at 50 ppm after 48 hrs relative to control
How it was run: (§1)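 This was a mycelial growth assay on potato glucose agar. Samples were dissolved in DMF at 500 mg/L (stock), and 1 part solution was mixed with 9 parts thawed medium at 50 °C before plating. Solidified plates were inoculated with a 4 mm mycelium disk, inverted and incubated at 28 °C for 48 h. Medium without sample served as blank. Mycelial elongation radius was measured, in triplicate.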

[2] = tested on: Staphylococcus aureus; assay: Antibacterial activity against Staphylococcus aureus ATCC 6538 assessed as growth inhibition after 24 hrs by two-fold serial dilution method; settings: ATCC 6538, 24 h
How it was run: (§2)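 MICs were determined by two-fold serial dilution in nutrient broth, following CLSI. The inoculum came from 24 h bacterial cultures on nutrient agar at 37 ± 1 °C and was adjusted in sterile saline to 1×10⁴–10⁵ CFU/mL. Tubes were incubated at 37 ± 1 °C. MIC was read visually after 24 h, with kanamycin as the reference standard.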

[3] = Antifungal activity against Gibberella saubinettii assessed as inhibition of mycelia elongation rate at 50 ppm after 48 hrs relative to control; settings: Fusarium graminearum
How it was run: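 Poisoned-agar mycelial growth test: sample dissolved in DMF at 500 mg/L, 1 mL mixed into 9 mL thawed potato glucose agar at 50 °C and poured into plates. A 4 mm mycelium disk was placed on each plate, inverted, incubated 28 °C for 48 h. Mycelial elongation radius (mm) measured against a sample-free medium blank; three replicates.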

[4] = tested on: Cercospora beticola; assay: Antifungal activity against Cercospora beticola assessed as inhibition of mycelia elongation rate at 50 ppm after 48 hrs relative to control; how it was run: as §1
[5] = tested on: Escherichia coli; assay: Antibacterial activity against Escherichia coli ATCC 35218 assessed as growth inhibition after 24 hrs by two-fold serial dilution method; settings: ATCC 35218, 24 h; how it was run: as §2
[6] = tested on: Fusarium oxysporum; assay: Antifungal activity against Fusarium oxysporum assessed as inhibition of mycelia elongation rate at 50 ppm after 48 hrs relative to control; how it was run: as §1
[7] = Antifungal activity against Physalospora pyricola assessed as inhibition of mycelia elongation rate at 50 ppm after 48 hrs relative to control; settings: Botryosphaeria berengeriana; how it was run: as §1
[8] = tested on: Pseudomonas fluorescens; assay: Antibacterial activity against Pseudomonas fluorescens ATCC 13525 assessed as growth inhibition after 24 hrs by two-fold serial dilution method; settings: ATCC 13525, 24 h; how it was run: as §2
[9] = tested on: Bacillus spizizenii; assay: Antibacterial activity against Bacillus subtilis ATCC 6633 assessed as growth inhibition after 24 hrs by two-fold serial dilution method; settings: ATCC 6633, 24 h; how it was run: as §2

Structure (SMILES)	inhibition at 50 ppm [1]	MIC [2]	inhibition [3]	inhibition at 50 ppm [4]	MIC [5]	inhibition at 50 ppm [6]	inhibition [7]	MIC [8]	MIC [9]
Cc1cc(C)n2nc(SCc3nnc(SCc4ccc(F)cc4F)s3)nc2n1	79%	25 µg/mL (≈ 57.3 µM)	64%	64%	3.13 µg/mL (≈ 7.17 µM)	56%	86%	12.5 µg/mL (≈ 28.6 µM)	25 µg/mL (≈ 57.3 µM)
NC[C@H]1O[C@H](O[C@H]2[C@H](O)[C@@H](O[C@H]3O[C@H](CO)[C@@H](O)[C@H](N)[C@H]3O)[C@H](N)C[C@@H]2N)[C@H](O)[C@@H](O)[C@@H]1O [KANAMYCIN]		3.13 µg/mL (≈ 6.46 µM)			1.56 µg/mL (≈ 3.22 µM)			3.13 µg/mL (≈ 6.46 µM)	0.78 µg/mL (≈ 1.61 µM)
Cc1cc(C)n2nc(SCc3nnc(SCc4c(F)cccc4F)s3)nc2n1	83%	> 100 µg/mL	33%	60%	12.5 µg/mL (≈ 28.6 µM)	36%	73%	6.25 µg/mL (≈ 14.3 µM)	50 µg/mL (≈ 115 µM)
OCC1=C[C@H](N[C@H]2C[C@H](CO)[C@@H](O[C@@H]3O[C@H](CO)[C@@H](O)[C@H](O)[C@H]3O)[C@H](O)[C@H]2O)[C@H](O)[C@@H](O)[C@@H]1O [VALIDAMYCIN]	75%		37%	42%		35%	47%		
Cc1cc(C)n2nc(SCc3nnc(SCc4cccc(Cl)c4)s3)nc2n1	53%	> 100 µg/mL	15%	57%	25 µg/mL (≈ 57.5 µM)	57%	66%	100 µg/mL (≈ 230 µM)	50 µg/mL (≈ 115 µM)
Cc1cc(C)n2nc(SCc3nnc(SCc4ccc(Br)cc4F)s3)nc2n1	75%	> 100 µg/mL	35%	62%	6.25 µg/mL (≈ 12.6 µM)	38%	82%	12.5 µg/mL (≈ 25.1 µM)	50 µg/mL (≈ 101 µM)
CC(C)(C)C(=O)C(Oc1ccc(Cl)cc1)n1cncn1 (centres undefined) [TRIADIMEFON]	40%		81%	35%		37%	55%		
Cc1cc(C)n2nc(SCc3nnc(SCc4ccc(Br)cc4)s3)nc2n1	51%	> 100 µg/mL	25%	43%	12.5 µg/mL (≈ 26.1 µM)	62%	76%	100 µg/mL (≈ 209 µM)	> 100 µg/mL
Cc1cc(C)n2nc(SCc3nnc(SCc4cccc(F)c4)s3)nc2n1	60%	> 100 µg/mL	17%	41%	12.5 µg/mL (≈ 29.9 µM)	45%	71%	50 µg/mL (≈ 119 µM)	> 100 µg/mL
Cc1cc(C)n2nc(SCc3nnc(SCc4ccccc4Cl)s3)nc2n1	61%	> 100 µg/mL	45%	43%	12.5 µg/mL (≈ 28.7 µM)	40%	77%	100 µg/mL (≈ 230 µM)	> 100 µg/mL
Cc1cc(C)n2nc(SCc3nnc(SCc4ccc(F)cc4)s3)nc2n1	55%	> 100 µg/mL	18%	60%	12.5 µg/mL (≈ 29.9 µM)	42%	79%	50 µg/mL (≈ 119 µM)	50 µg/mL (≈ 119 µM)
Cc1cccc(CSc2nnc(CSc3nc4nc(C)cc(C)n4n3)s2)c1	54%	> 100 µg/mL	45%	43%	12.5 µg/mL (≈ 30.2 µM)	55%	72%	50 µg/mL (≈ 121 µM)	> 100 µg/mL
C=Cc1ccc(CSc2nnc(CSc3nc4nc(C)cc(C)n4n3)s2)cc1	50%	12.5 µg/mL (≈ 29.3 µM)	78%	54%	12.5 µg/mL (≈ 29.3 µM)	42%	72%	100 µg/mL (≈ 234 µM)	50 µg/mL (≈ 117 µM)
Cc1cc(C)n2nc(SCc3nnc(SCc4ccccc4Br)s3)nc2n1	63%	> 100 µg/mL	44%	45%	12.5 µg/mL (≈ 26.1 µM)	40%	75%	25 µg/mL (≈ 52.1 µM)	> 100 µg/mL
COc1cccc(CSc2nnc(CSc3nc4nc(C)cc(C)n4n3)s2)c1	49%	12.5 µg/mL (≈ 29 µM)	67%	62%	25 µg/mL (≈ 58.1 µM)	44%	69%	> 100 µg/mL	50 µg/mL (≈ 116 µM)
Cc1cc(C)n2nc(SCc3nnc(SCc4ccccc4F)s3)nc2n1	68%	> 100 µg/mL	45%	39%	12.5 µg/mL (≈ 29.9 µM)	55%	78%	25 µg/mL (≈ 59.7 µM)	> 100 µg/mL
Cc1ccc(CSc2nnc(CSc3nc4nc(C)cc(C)n4n3)s2)cc1	57%	> 100 µg/mL	32%	38%	12.5 µg/mL (≈ 30.2 µM)	65%	74%	50 µg/mL (≈ 121 µM)	> 100 µg/mL
Cc1ccc(CSc2nnc(CSc3nc4nc(C)cc(C)n4n3)s2)c([N+](=O)[O-])c1	80%	25 µg/mL (≈ 54.4 µM)	66%	64%	12.5 µg/mL (≈ 27.2 µM)	54%	78%	1.56 µg/mL (≈ 3.39 µM)	25 µg/mL (≈ 54.4 µM)
Cc1cc(C)n2nc(SCc3nnc(SCc4cccc([N+](=O)[O-])c4)s3)nc2n1	64%	25 µg/mL (≈ 56.1 µM)	64%	70%	25 µg/mL (≈ 56.1 µM)	28%	63%	25 µg/mL (≈ 56.1 µM)	25 µg/mL (≈ 56.1 µM)
Cc1cc(C)n2nc(SCc3nnc(SCc4ccc(C)c([N+](=O)[O-])c4)s3)nc2n1	89%	> 100 µg/mL	41%	78%	25 µg/mL (≈ 54.4 µM)	40%	68%	12.5 µg/mL (≈ 27.2 µM)	12.5 µg/mL (≈ 27.2 µM)
COC(=O)Nc1nc2ccccc2[nH]1 [CARBENDAZIM]	62%		75%	66%		48%	74%		
Cc1cc(C)n2nc(SCc3nnc(SCc4cccc(Br)c4)s3)nc2n1	67%	> 100 µg/mL	47%	77%	50 µg/mL (≈ 104 µM)	56%	58%	50 µg/mL (≈ 104 µM)	12.5 µg/mL (≈ 26.1 µM)
Cc1cc(C)n2nc(SCc3nnc(SCc4cc(F)cc(F)c4)s3)nc2n1	75%	> 100 µg/mL	41%	61%	25 µg/mL (≈ 57.3 µM)	38%	68%	12.5 µg/mL (≈ 28.6 µM)	50 µg/mL (≈ 115 µM)
Cc1cc(C)n2nc(SCc3nnc(SCc4ccccc4C)s3)nc2n1	55%	> 100 µg/mL	48%	36%	12.5 µg/mL (≈ 30.2 µM)	50%	73%	25 µg/mL (≈ 60.3 µM)	> 100 µg/mL
